PAFAH1B3 FP inh: PAFAH1B3 (human) inhibition. Q15102. recombinant PAFAH1B3, FP-rhodamine probe, fluorescence polarization. inhibition, % at 3.39 µM. 0.28% of 340,000 active. AID 492972;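 active = inhibition above the screen-wide average of all tested compounds plus 3 SD, cut at about 25% in these data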
pPAFAH inh: inhibitors of human plasma PAF acetylhydrolase (pPAFAH). inhibition, % at 3.39 µM. recombinant pPAFAH, FP-rhodamine probe fluorescence polarization. Q13093. 1.5% of 330,000 active;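 active = inhibition above the mean inhibition across the screen plus 3 SD, cut at about 25% in these data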;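 also: inhibitors block binding of the rhodamine activity-based probe so polarization drops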
Target sequence (Q13093 whole entry, looked up): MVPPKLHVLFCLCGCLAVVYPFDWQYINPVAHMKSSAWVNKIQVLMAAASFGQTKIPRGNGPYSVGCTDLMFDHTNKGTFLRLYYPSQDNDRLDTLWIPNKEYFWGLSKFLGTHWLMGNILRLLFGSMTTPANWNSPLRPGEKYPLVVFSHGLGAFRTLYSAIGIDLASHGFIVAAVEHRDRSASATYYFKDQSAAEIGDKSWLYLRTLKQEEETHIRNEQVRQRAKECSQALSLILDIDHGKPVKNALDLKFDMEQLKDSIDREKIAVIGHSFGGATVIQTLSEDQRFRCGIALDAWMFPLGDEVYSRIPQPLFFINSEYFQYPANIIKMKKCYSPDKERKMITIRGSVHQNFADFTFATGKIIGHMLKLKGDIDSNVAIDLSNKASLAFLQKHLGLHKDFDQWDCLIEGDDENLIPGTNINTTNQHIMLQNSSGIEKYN
PAFAH2 FP inh: inhibitors of human PAFAH2 | Q99487 | recombinant PAFAH2, FP-rhodamine activity probe, fluorescence polarization | inhibition, % at 3.39 µM | 0.99% of 340,000 active | AID 492956;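 active = inhibition above the mean over all tested compounds plus 3 SD, cut at about 30% in these data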;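 also: inhibitors block probe labeling of enzyme so polarization drops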
PAFAH1B2 inh: PAFAH1B2 (human) inhibition; P68402; recombinant PAFAH1B2, FP-rhodamine activity probe, fluorescence polarization; inhibition, % at 3.39 µM; 1.2% of 340,000 active;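 active = inhibition above the mean of all tested compounds plus 3 SD, cut at about 24% in these data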
Target sequence (P68402 whole entry, looked up): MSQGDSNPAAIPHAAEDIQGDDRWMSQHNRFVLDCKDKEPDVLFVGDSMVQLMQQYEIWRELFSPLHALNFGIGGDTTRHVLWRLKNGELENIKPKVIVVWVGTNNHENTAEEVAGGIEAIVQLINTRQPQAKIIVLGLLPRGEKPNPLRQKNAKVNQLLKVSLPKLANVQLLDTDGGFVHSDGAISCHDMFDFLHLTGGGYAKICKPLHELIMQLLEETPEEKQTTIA
VIM-2 inhibitor: inhibitors of Pseudomonas aeruginosa VIM-2 metallo-beta-lactamase; inhibition, % at 5.6 µM; purified VIM-2, nitrocefin hydrolysis, epi-absorbance fluorescence; 0.89% of 290,000 active;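 active = inhibition above the mean of all tested compounds plus 3 SD, cutoff set per screening run, cut at about 7.5% in these data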;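 also: red hydrolysis product quenches plate fluorescence so inhibitors raise well fluorescence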
IMP-1 inhibitor: blocks Pseudomonas aeruginosa IMP-1 metallo-beta-lactamase; inhibition, % at 5.6 µM; purified IMP-1, nitrocefin hydrolysis, epi-absorbance fluorescence; 0.45% of 290,000 active;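 active = inhibition above the mean plus 3 SD of all compounds in the same screening run, cut at about 4.5% in these data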
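Material – recombinant IMP-1 enzyme, purified · Amount – IMP-1 0.2 nM before substrate addition · Medium – HEPES buffer pH 7.1 with ZnSO4 and Brij 35 · Timing – 25 °C, 15 min preincubation, 25 min reaction · Measured by – plate fluorescence quenching by hydrolysis product, ex 480/em 530 nm · Read-out – percent enzyme inhibition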
Of the large screens only hits and unclear results are named; the others gave an inactive call. Compounds with a hit are over-represented: about 3.6% of the library has one in this group of screens.

COC(=O)c1sc(NC(=O)c2ccc3c(c2)OCO3)c(C#N)c1C	none (no result: pPAFAH inh, VIM-2 inhibitor, IMP-1 inhibitor)
CCOC(=O)C1C(C(=O)OCC)C1(c1ccccc1)c1ccccc1 (configuration not stated)	PAFAH1B2 inh 29
COCCCNC(=O)c1cc2c(=O)n(C)c3ccccc3c2n1C	VIM-2 inhibitor 7.8
CN1CCN(CC/C=C2/c3ccccc3Sc3ccc(S(=O)(=O)N(C)C)cc32)CC1	pPAFAH inh 24.9
O=c1c2[nH]c3ccc(Br)cc3c2ncn1CCCn1ccnc1	IMP-1 inhibitor 5.9
CC1CN(S(=O)(=O)c2cccc(C(=O)OCC(=O)Nc3ccc4c(c3)OCO4)c2)CC(C)O1 (configuration not stated)	PAFAH2 FP inh 67
CCOC(=O)c1c(-c2ccc(C)o2)csc1NC(=O)CSc1nncs1	pPAFAH inh 24.9
O=C(CCN1C(=O)/C(=C/c2ccccc2)SC1=S)N[C@@H](CO)Cc1ccccc1	PAFAH1B2 inh 43
CCC1=C/C(=C/N(C)c2ccccc2)C(=O)S1	IMP-1 inhibitor 6.1
CC(CN1CCOCC1)OC(=O)c1ccccc1Cl (configuration not stated)	none
Cc1nn(CC(C)C)c(Cl)c1C(=O)N(c1ccc(Cl)cc1F)S(C)(=O)=O	none
O=C(OCC(=O)N1CCCC1)c1c(Cl)ccc(Cl)c1Cl	none
CC(=O)c1ccc(OC(C)C(=O)OCC(=O)NCCc2ccccc2)cc1 (configuration not stated)	none (no result: VIM-2 inhibitor, IMP-1 inhibitor)
Cc1cc(C)n2cc(CSc3nc4ccccc4s3)nc2n1	VIM-2 inhibitor 10.5
CNC(=O)COC(=O)c1cccnc1SC	none
Cc1cccc(OCC(=O)Nc2nnc(S(=O)(=O)N3CCC(C)CC3)s2)c1	PAFAH1B2 inh 27
COCCC(=O)N1CCC(Oc2ccc(C(=O)NCCC3=CCCCC3)cc2)CC1	none
CCN(C(=O)COC(=O)CCCOc1ccccc1)c1c(N)n(Cc2ccccc2)c(=O)[nH]c1=O	none (no result: VIM-2 inhibitor, IMP-1 inhibitor)
Cc1ccc(NC(=O)N2CCc3ccccc32)cc1	none
CCN(CC)S(=O)(=O)c1ccc(O)c(C(=O)OCC(=O)N2CCCC2)c1	none
CN(C(=O)CSc1nncn1C)C1CCCN(Cc2ccccc2F)C1 (configuration not stated)	none
CC1C=CC(C)C(C(=O)O)C1C(=O)O (configuration not stated)	IMP-1 inhibitor 23
COc1cccc2c1-c1c(O)cccc1C2=O	VIM-2 inhibitor 11
CSc1ncccc1C(=O)OCC(=O)NC1CCCC1	none (no result: VIM-2 inhibitor, IMP-1 inhibitor)
CCN(CC)CCNC(=O)c1c(C)n(-c2ccccc2)c2cc(Br)c(OC)cc12	VIM-2 inhibitor 8.0
CN(CC(=O)Nc1ccccc1Cl)C(=O)COC(=O)CSc1ccc(F)cc1	none (no result: VIM-2 inhibitor, IMP-1 inhibitor)
CS(=O)(=O)N1CCN(c2ccc(NC(=O)COc3ccccc3[N+](=O)[O-])cc2)CC1	none
CC(C)(C)c1ccc(NC(=O)C2=CN3CCS(=O)(=O)N=C3C=C2)cc1	none (no result: VIM-2 inhibitor, IMP-1 inhibitor)
COCCn1c(C23CC4CC(CC(C4)C2)C3)n[nH]c1=S	none
CCC1CCCCN1S(=O)(=O)c1ccc(C(=O)N(CCCN(C)C)c2nc3cc4c(cc3s2)OCO4)cc1 (configuration not stated)	none
COc1cccc(N=Nc2c(N)[nH]n3c(=O)c4c(nc23)CCCC4)c1	pPAFAH inh 29.9 (no result: PAFAH1B3 FP inh, PAFAH2 FP inh, PAFAH1B2 inh)
CCOc1ccc(NC(=O)CN(C)C(=O)C2=COCCO2)cc1OCC	none (no result: VIM-2 inhibitor, IMP-1 inhibitor)
Cc1ccc(NS(=O)(=O)c2ccc3c(c2)NC(=O)CO3)c(C)c1	none
O=[N+]([O-])c1ccc(O)c(/C=N/n2c(CO)nc3ccccc32)c1	none
COc1ccc(C(=O)NCCc2cnc[nH]2)cc1OC	none
COC(=O)C1=C(C(=O)OC)[N+]2=C3N(C(=O)NC2(C)C)[C@H](CO)C[C@@]32c3ccccc3N(Cc3ccccc3)[C@@H]12	none (no result: VIM-2 inhibitor, IMP-1 inhibitor)
CCOc1ccc(NC(=O)CCS(=O)(=O)c2ccc(Br)cc2)cc1	IMP-1 inhibitor 15.9
CC(C)CCN1C(N(C)C)=NC[C@@H]1C	none (no result: VIM-2 inhibitor, IMP-1 inhibitor)
CCC(C)NC(=O)COc1ccc(OCc2ccccc2)cc1 (configuration not stated)	PAFAH1B2 inh 27
CCOc1ccc(N(CC(=O)NCCc2ccc(Cl)cc2)S(=O)(=O)c2c(C)[nH]c(=O)[nH]c2=O)cc1	PAFAH1B2 inh 28.1
CCN(CC)Cc1c(O)c(Cl)cc2c3c(c(=O)oc12)CCCC3	none
CCCCn1c(N)c(N(CCOC)C(=O)CSc2n[nH]c(-c3ccc(C)cc3)n2)c(=O)[nH]c1=O	none (no result: VIM-2 inhibitor, IMP-1 inhibitor)
CC(=N\NC(=O)c1ccc([N+](=O)[O-])cc1)/C(=N/O)C(=O)Nc1ccccc1	none
Cc1ccc2cc(/C=N/NC(=O)c3ccc(F)cc3)c(Cl)nc2c1	none
CC1CCN(S(=O)(=O)c2nnc(NC(=O)c3ccccc3Br)s2)CC1	PAFAH1B2 inh 28
COc1ccc(S(=O)(=O)N2CCN(C(=S)NCCc3ccccc3)CC2)cc1	PAFAH1B2 inh 27
CCc1ccccc1NC(=O)CSc1ccsc1[N+](=O)[O-]	pPAFAH inh 25.2
N#CC1=C2SCN(c3ccccc3)CN2C(=O)CC1c1c(Cl)cccc1Cl (configuration not stated)	VIM-2 inhibitor 46
CCN1CCN(C(=O)CN(CC)S(=O)(=O)c2ccc3ccccc3c2)CC1	none
Cc1ccc(NS(=O)(=O)c2cccc(C(=O)NCC3CCCO3)c2)cc1 (configuration not stated)	pPAFAH inh 31 (no result: VIM-2 inhibitor, IMP-1 inhibitor)
CCC(=O)NC(c1ccc(Cl)cc1Cl)c1ccc2cccnc2c1O (configuration not stated)	pPAFAH inh 27
O=S(=O)(c1ccc(-c2ccon2)s1)N1CCN(c2ccccn2)CC1	IMP-1 inhibitor 79
O=C(CSc1ccccc1)NC(=O)NCc1ccccc1	PAFAH1B2 inh 32.0
CCN(CC)c1ccc(NC2CC(=O)N(CCc3ccc(OC)cc3)C2=O)cc1 (configuration not stated)	pPAFAH inh 27.6
COc1ccc(-c2nc3ccc(N4CCN(C)CC4)cc3c(=O)[nH]2)cc1	VIM-2 inhibitor 8.1
O=C(c1cccc(S(=O)(=O)Nc2ccc(F)cc2)c1)N1CCOCC1	pPAFAH inh 28.7 (no result: VIM-2 inhibitor, IMP-1 inhibitor)
COc1ccc(NC(=O)COC(=O)c2cc(Cl)ccc2O)cc1S(=O)(=O)N1CCCCC1	none (no result: VIM-2 inhibitor, IMP-1 inhibitor)

High-throughput results as filed in PubChem.
